LMPTP block – LMPTP (human) inhibition. recombinant LMPTP-A, OMFP fluorogenic substrate, fluorescence intensity. actives 0.22% (n = 360,000). inhibition, % at 20 µM;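 active = compounds that cut the enzyme signal by at least half of the control window in the single-dose screen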;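 note: plate controls were DMSO wells with enzyme plus substrate for no effect and substrate without enzyme for full effect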
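Assay system: LMPTP-A enzyme. Input: 0.625 nM LMPTP-A final. Probe or stimulus: 400 µM OMFP. Compound dosing: single 20 µM dose. Schedule: 50 min dark incubation at room temperature. Detection: fluorescence intensity of OMFP turnover product. Read-out: percent inhibition versus substrate-only and uninhibited controls. Benchmarks: no-enzyme low control, uninhibited high control.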
CSN deneddyl inh – blocks human CSN-mediated cullin deneddylation | Q92905 | Purified CSN, SCF-Nedd8-OG deneddylation, fluorescence polarization | inhibition, % at 12.5 µM | actives 0.38% (n = 360,000);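 active = pattern-corrected inhibition above about 35%, with an unprinted fluorescence ratio check between 0.5 and 1.5, limit read from the data, passing the limit was not always enough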;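 note: 0% = enzyme with substrate and 100% = substrate without enzyme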
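test system = HEK293T-derived human Csn5 enzyme | amount = 0.24 nM Csn5 enzyme, final concentration | medium = Tris/NaCl/DTT buffer, pH 7.5 | schedule = 90 min reaction at room temperature | signal = FP | evaluation = inhibition of Csn5 cleavage, % | compound dosing = single dose of 12.5 µM compound with 0.25% DMSO | probe or stimulus = 10 nM SCFSkp2-Nedd8OG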
STEP block – STEP (human) phosphatase inhibition; P54829; recombinant STEP, OMFP fluorogenic substrate, fluorescence; inhibition, % at 20 µM; actives 0.25% (n = 360,000); AID 588621;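 active = inhibition at 20 µM, scaled per plate between control wells, above about 37%, limit read from the data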;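 note: 0% = DMSO with enzyme and substrate and 100% = substrate only without enzyme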
Target sequence (P54829 whole entry, looked up): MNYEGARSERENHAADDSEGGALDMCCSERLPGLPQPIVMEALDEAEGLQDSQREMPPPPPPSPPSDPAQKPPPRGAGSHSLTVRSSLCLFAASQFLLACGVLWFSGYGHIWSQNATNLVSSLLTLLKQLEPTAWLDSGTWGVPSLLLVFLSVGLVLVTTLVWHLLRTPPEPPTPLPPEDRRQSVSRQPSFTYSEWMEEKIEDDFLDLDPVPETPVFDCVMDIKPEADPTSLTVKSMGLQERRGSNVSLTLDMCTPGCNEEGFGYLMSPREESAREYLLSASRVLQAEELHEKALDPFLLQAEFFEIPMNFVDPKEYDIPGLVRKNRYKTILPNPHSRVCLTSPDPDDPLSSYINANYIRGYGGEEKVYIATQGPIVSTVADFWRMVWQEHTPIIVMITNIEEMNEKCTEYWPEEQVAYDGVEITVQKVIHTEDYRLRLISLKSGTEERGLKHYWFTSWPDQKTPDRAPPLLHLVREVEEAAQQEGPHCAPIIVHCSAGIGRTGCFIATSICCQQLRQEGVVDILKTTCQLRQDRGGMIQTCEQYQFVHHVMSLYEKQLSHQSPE
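System: isolated STEP enzyme; schedule: 20 min enzyme reaction at room temperature, protected from light; medium: Bis-Tris buffer pH 6.0, 2.5 mM DTT, 0.005% Tween 20; signal: fluorescence, 480/540 nm; dosing: single compound dose of 20 µM, 1% DMSO final; also added: OMFP substrate, 25 µM final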
Scp-1 inhibitor – Scp-1 (human) phosphatase inhibition | Q9GZU7 | actives 0.88% (n = 340,000) | inhibition, % at 20 µM | Recombinant Scp1, phosphopeptide, malachite green phosphate absorbance;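 active = inhibition above about 50% at 20 µM, limit read from the data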;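 note: plate controls were DMSO wells with enzyme for no effect and wells lacking enzyme for full effect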
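Material – SCP-1 phosphatase catalytic domain, residues 76-261 · Buffer or medium – Acidic Tris acetate buffer with magnesium and detergent · Also added – Phospho 17-mer peptide substrate · Compound – single 20 µM dose, 1% DMSO · Times – 45 min room-temperature reaction, 5 min colour, 30 min stabiliser · Technique – Phosphate-binding colour reagent, absorbance read at 630 nm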
SUMO1 PPI mod – SUMO1-SIM interaction modulation; SUMO1 binding to a labelled peptide, TR-FRET, 1 h; inhibition, % at 20 µM; actives 0.33% (n = 360,000); AID 602429; in the data active = inhibition above about 37%
Target sequence (P63165 whole entry, looked up): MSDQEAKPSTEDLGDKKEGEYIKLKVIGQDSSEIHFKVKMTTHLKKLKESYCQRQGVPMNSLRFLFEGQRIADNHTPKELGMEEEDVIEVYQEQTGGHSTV
DNMT1 block – DNMT1 (human) enzyme inhibition | P26358 | DNMT1 molecular beacon, Hinp1I cleavage, fluorescence | inhibition (reported as % activation of signal), % at 10 µM | actives 0.83% (n = 360,000) | AID 588458; in the data active = inhibition above about 50%
Beacon interf DR – counter-screen for DNMT1 inhibitors: spectral interference, dose response. shares compounds with DNMT1 block. molecular beacon fluorescence. IC50, µM. 200 tested, under 10 active; call rule not given here
DNMT1 inh conf – DNMT1 inhibition confirmation, single concentration | shares compounds with DNMT1 block | DNMT1 molecular beacon HinP1I cleavage, fluorescence | inhibition, % at 10 µM | actives 8% (n = 2,300) | AID 602385;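 active = average inhibition of at least 30% in the single-concentration confirmation test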
Beacon interf – shows spectral interference in the DNMT1 beacon assay | activation (fluorescence interference), % at 10 µM | actives 1% (n = 2,300) | DNMT1 molecular beacon spectral interference counterscreen, fluorescence 485/520 | AID 602387 | shares compounds with DNMT1 block;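 active = activation of at least 30% at 10 µM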;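 note: DNMT1 catalytic domain with a HinP1I cleavage step and a FAM/dabcyl DNA beacon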
Numbers without * were called inactive. Sampled rows, rich in hits. Any-hit rate of the full collection: about 1.9%.

For Cc1ccc(N2C(=O)[C@@H]3[C@H](C2=O)[C@H]2C=C(C(=O)c4ccccc4)C=CN2[C@@H]3C(=O)c2ccc(Cl)cc2)cc1 the results were LMPTP block 1, CSN deneddyl inh 2, STEP block 4, Scp-1 inhibitor 1, SUMO1 PPI mod -14 and DNMT1 block -13.
CCC(C)NC(=O)CN1C(=O)c2cccc3cccc1c23 (stereo not drawn) was read as LMPTP block 1, CSN deneddyl inh 3, STEP block 4, Scp-1 inhibitor 0, SUMO1 PPI mod -13 and DNMT1 block -2.
For COC(=O)c1cc(S(=O)(=O)N2CCN(Cc3ccccc3)CC2)cn1C the results were LMPTP block 0, CSN deneddyl inh 3, STEP block -1, Scp-1 inhibitor -1, SUMO1 PPI mod -4 and DNMT1 block 1.
`Clc1ccc(N(CC2CO2)CC2CO2)cc1` (stereo not drawn) gave LMPTP block -2, CSN deneddyl inh -4, STEP block 1, Scp-1 inhibitor -5, SUMO1 PPI mod -1 and DNMT1 block -44.
COc1ccc(/C=N/NC(=O)c2ccc(COc3ccccc3Cl)o2)cc1 was read as LMPTP block 4, CSN deneddyl inh -5, STEP block 6, Scp-1 inhibitor 9, SUMO1 PPI mod 1 and DNMT1 block 5.
`COc1ccc(C(=O)OCC(=O)N2CCc3ccccc3C2)cc1OC` gave LMPTP block 0, CSN deneddyl inh 6, STEP block 2, Scp-1 inhibitor -8, SUMO1 PPI mod 1 and DNMT1 block -1.
`NC(=O)COC(=O)c1cc(S(=O)(=O)N2CCOCC2)ccc1N1CCCCC1` gave LMPTP block -3, CSN deneddyl inh -3, STEP block 4, Scp-1 inhibitor -19, SUMO1 PPI mod 0 and DNMT1 block -1.
`COc1cc(/C=N/Nc2ccc(F)cc2F)cc(OC)c1OC` gave LMPTP block 1, CSN deneddyl inh -2, STEP block 2, Scp-1 inhibitor -9, SUMO1 PPI mod -4 and DNMT1 block 0.
Screening CCOC(=O)C1CCN(C(=O)c2cc3cc(Br)ccc3oc2=O)CC1 returned LMPTP block -1, CSN deneddyl inh 3, STEP block -2, Scp-1 inhibitor -4, SUMO1 PPI mod 3 and DNMT1 block 3.
COc1cccc(NC(=O)Cn2c(=O)n(-c3ccccc3)c(=O)c3sccc32)c1 was read as LMPTP block -1, CSN deneddyl inh 2, STEP block 0, Scp-1 inhibitor 3, SUMO1 PPI mod -3 and DNMT1 block 0.
For O=C(/C=C/c1ccc(Br)cc1)c1ccc(NC(=O)c2ccco2)cc1 the results were LMPTP block 39, CSN deneddyl inh 24, STEP block 6, Scp-1 inhibitor 22, SUMO1 PPI mod 2, DNMT1 block 88*, DNMT1 inh conf 1 and Beacon interf -5.
For O=C(O)c1cccc(N2C(=O)c3cc([N+](=O)[O-])cc4cc([N+](=O)[O-])cc(c34)C2=O)c1 the results were LMPTP block 6, CSN deneddyl inh 34, STEP block 32, Scp-1 inhibitor 69*, SUMO1 PPI mod 29, DNMT1 block 85*, DNMT1 inh conf 18 and Beacon interf -1.
Screening COc1ccc(CN(C)C(=O)C(Cc2ccccc2)NC(=O)c2ccccc2)c(OC)c1 (stereo not drawn) returned LMPTP block 3, CSN deneddyl inh 3, STEP block 3, Scp-1 inhibitor 6, SUMO1 PPI mod -1 and DNMT1 block 2.
`COc1ccc(N2CCN(C(CNC(=O)C(=O)NCCc3c[nH]c4ccccc34)c3ccco3)CC2)cc1` (stereo not drawn) gave LMPTP block 0, CSN deneddyl inh 0, STEP block -3, Scp-1 inhibitor -8, SUMO1 PPI mod 1, DNMT1 block 78*, DNMT1 inh conf -1 and Beacon interf -1.
For COc1ccc(CCN2CCCn3c2nc2c3c(=O)n(CC(C)C)c(=O)n2C)cc1OC the results were LMPTP block 0, CSN deneddyl inh 2, STEP block -2, Scp-1 inhibitor 5, SUMO1 PPI mod 0 and DNMT1 block 0.
For Cc1cc(NS(=O)(=O)c2ccc(NC(=O)COc3ccc(C#N)cc3)cc2)nc(C)n1 the results were LMPTP block -1, CSN deneddyl inh -3, STEP block -1, Scp-1 inhibitor 0, SUMO1 PPI mod 6 and DNMT1 block 0.
For NS(=O)(=O)c1ccc(NC(=O)COC(=O)c2ccc([N+](=O)[O-])s2)cc1 the results were LMPTP block 0, CSN deneddyl inh 15, STEP block -2, Scp-1 inhibitor -4, SUMO1 PPI mod 10, DNMT1 block 70*, Beacon interf DR >99, DNMT1 inh conf 70* and Beacon interf -2.
`COc1ccc(NC(=O)CCCC(=O)OCC(F)(F)C(F)F)cc1` gave LMPTP block 0, CSN deneddyl inh 0, STEP block -4, Scp-1 inhibitor 0, SUMO1 PPI mod 0, DNMT1 block 75*, DNMT1 inh conf 4 and Beacon interf 1.
For CN(C)CC1CCC/C(=C\c2ccc(OC(=O)/C=C/c3ccc(Cl)c(Cl)c3)cc2)C1=O (stereo not drawn) the results were LMPTP block 2, CSN deneddyl inh 3, STEP block -1, Scp-1 inhibitor 1, SUMO1 PPI mod 19, DNMT1 block 50*, DNMT1 inh conf 4 and Beacon interf 0.
For CCOc1ccc(NC(=O)C2CCN(S(=O)(=O)CC)CC2)cc1 the results were LMPTP block 0, CSN deneddyl inh 2, STEP block 0, Scp-1 inhibitor -4, SUMO1 PPI mod -2, DNMT1 block 60*, DNMT1 inh conf 5 and Beacon interf 4.
For Cc1c(=O)n(OCc2ccccc2F)c2ccccc2[n+]1[O-] the results were LMPTP block 1, CSN deneddyl inh 4, STEP block -3, Scp-1 inhibitor -10, SUMO1 PPI mod -19, DNMT1 block 84*, DNMT1 inh conf 3 and Beacon interf 1.
CC(=O)c1cccc(OCC(=O)N(C)CC(=O)NCc2ccco2)c1 was read as LMPTP block 0, CSN deneddyl inh 23, STEP block 9, Scp-1 inhibitor 81*, SUMO1 PPI mod 17, DNMT1 block 96*, Beacon interf DR >99, DNMT1 inh conf 52* and Beacon interf 1.
For COc1ccc(-c2nc3c(C(=O)NCCN(C)C)cccc3c3ccccc23)cc1 the results were LMPTP block -1, CSN deneddyl inh -1, STEP block 1, Scp-1 inhibitor 10, SUMO1 PPI mod -30, DNMT1 block 59*, DNMT1 inh conf 22 and Beacon interf -1.

Bioassay records: PubChem, Sanford-Burnham Center for Chemical Genomics
